An excerpt weighted towards active compounds, which were near 3.5% of everything screened.
RGS4 block: human RGS4 inhibition | P49798 | HEK293 M3R/RGS4 inducible, Fluo-4 calcium flux; hits give high values; triggered by carbachol at its EC20 | B-score at 10 µM | 310,000 tested, 0.45% active | AID 463165;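 active = B-score, a plate-corrected calcium signal, over three deviations above library mean, with baseline fluorescence within five deviations of library mean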;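 note: RGS4 expression induced by doxycycline in cells with stable M3 receptor; B-score is computed from the integrated fluorescence ratio over baseline after carbachol; higher B-score means a larger calcium signal and so more RGS4 inhibition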
Target sequence (P49798 whole entry, looked up): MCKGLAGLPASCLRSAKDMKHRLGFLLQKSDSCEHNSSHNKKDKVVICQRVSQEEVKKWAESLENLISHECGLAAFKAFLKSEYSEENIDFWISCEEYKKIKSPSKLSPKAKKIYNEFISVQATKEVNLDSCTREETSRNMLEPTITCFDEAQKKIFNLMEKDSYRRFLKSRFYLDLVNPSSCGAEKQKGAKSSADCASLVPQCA
MrgX1 allo act: allosterically activates human MrgX1 receptor signaling; 310,000 tested, 0.63% active; AID 588675; MrgX1-HEK293, Fluo-4 calcium flux, FDSS; hits give high values; B-score at 10 µM; Q96LB2;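 active = plate-corrected calcium response at least 3 library SD above typical, normal starting fluorescence, not activating the receptor alone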;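 note: compound read alongside a low EC10 to EC30 dose of BAM8-22 agonist; peak minus trough fluorescence over baseline measured at the second addition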
Target sequence (Q96LB2 whole entry, looked up): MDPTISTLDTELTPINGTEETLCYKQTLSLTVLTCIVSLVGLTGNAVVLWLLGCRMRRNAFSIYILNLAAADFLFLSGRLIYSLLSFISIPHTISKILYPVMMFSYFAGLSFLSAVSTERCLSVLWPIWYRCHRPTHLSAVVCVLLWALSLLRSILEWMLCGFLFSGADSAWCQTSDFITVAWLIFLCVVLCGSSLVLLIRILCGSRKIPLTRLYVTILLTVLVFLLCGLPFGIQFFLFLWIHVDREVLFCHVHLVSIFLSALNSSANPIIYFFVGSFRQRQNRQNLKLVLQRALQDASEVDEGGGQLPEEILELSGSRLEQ
MrgX1 antag: antagonists of human MrgX1 receptor; Q96LB2; MRGX1-HEK293 calcium flux, Fluo-4, BAM8-22 antagonism; hits give low values; B-score at 10 µM; 310,000 tested, 1.3% active; AID 588676;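 active = calcium-response B-score plate-corrected more than 3 library SD below zero, starting fluorescence within 5 deviations, no agonist response on first addition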;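 note: peak minus trough fluorescence over baseline after final BAM8-22 challenge near maximal dose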
MrgX1 ag: human MrgX1 receptor agonism, primary screen; MrgX1-HEK293 cells, Fluo-4 calcium fluorescence, agonist mode; hits give high values; Q96LB2; 310,000 tested, 0.44% active; B-score at 10 µM;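 active = calcium response B-score plate-corrected fluorescence ratio at least 3 library SD, with starting fluorescence B-score inside 5 SD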
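System: HEK293 cells stably expressing human MrgX1 receptor; Dosing: test compound in the initial addition of three; Schedule: overnight plating, then 30 min 37 °C plus 30 min room-temperature dye loading; Detection: kinetic calcium dye fluorescence, Fluo-4 NW; Controls: per-plate positive and negative controls for Z′ factor.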
RGS4 act: potentiators or activators of RGS4; HEK293 M3R/inducible RGS4, carbachol calcium flux Fluo4; hits give low values; B-score at 10 µM; 310,000 tested, 0.92% active;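 active = B-score of the integrated calcium signal more than 4 SD below the library mean, with starting fluorescence not abnormally high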;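 note: negative B-score means reduced calcium response which marks RGS4 activation or potentiation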
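test system = HEK293 cells with stable M3R and inducible RGS4 | schedule = recording 10 s baseline at 1 Hz, 100 s post-agonist | technique = Fluo4-AM (2 µM) calcium-flux fluorescence, kinetic read | measure = Agonist-evoked peak-minus-minimum fluorescence over baseline, integrated ratio, B score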
MrgX1 antag conf: confirmation of human MrgX1 receptor antagonists | shares compounds with MrgX1 antag | MrgX1-HEK293, BAM8-22 calcium flux, Fluo-4; hits give low values | remaining BAM8-22 calcium response % of control (hits give low values), % at 10 µM | 2,300 tested, 19% active;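 active = remaining agonist calcium response no higher than 100% minus 3 SD of agonist-only control wells, with starting fluorescence near control levels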;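 note: agonist BAM8-22 given at a near maximal EC90 to ECmax level; peak minus minimum fluorescence divided by baseline after agonist addition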
HEK293 Ca flux: activity in parental HEK293 cells lacking MrgX1 | shares compounds with MrgX1 antag | Fluo-4 calcium fluorescence, FDSS | fluorescence ratio F(max-min)/F0 at 10 µM | 4,000 tested, 2% active;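 active = duplicate-averaged calcium fluorescence ratio at least three times the standard deviation of buffer wells, a nonspecific response in parental cells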
HEK293 Ca counter: activity in parental HEK293 cells without MrgX1 | parental HEK293 calcium flux, Fluo-4 fluorescence ratio; hits give high values | 4,000 tested, 0.4% active | shares compounds with MrgX1 antag | AID 624114 | fluorescence ratio F(max-min)/F0 at 10 µM;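 active = calcium fluorescence ratio, averaged over duplicates, at least 3 SD of the buffer-well ratio, meaning a nonspecific response in receptor-free cells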;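 note: untransfected parental HEK293 lacking MrgX1 used as counterscreen for MrgX1 allosteric activators; fluorescence change taken during the second addition on a kinetic imager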
HEK293 Ca cntr2: counter-screen for MrgX1 activators: effect in parental HEK293 cells | AID 624115 | shares compounds with MrgX1 antag | Fluo-4 calcium fluorescence (FDSS); hits give high values | fluorescence ratio F(max-min)/F0 at 10 µM | 4,000 tested, 8.7% active;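 active = calcium fluorescence ratio at least three times the spread of buffer wells, meaning a non-specific response in parental cells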
* hit, by the source's call; i = inactive; x = not tested or not shown.

SMILES	RGS4 block	MrgX1 allo act	MrgX1 antag	MrgX1 ag	RGS4 act	MrgX1 antag conf	HEK293 Ca flux	HEK293 Ca counter	HEK293 Ca cntr2
CC(C)CNC(=O)c1ccccc1NC(=O)c1ccccc1N(C)S(=O)(=O)c1ccccc1	i	i	i	i	i	x	x	x	x
N#Cc1nc(-c2ccc(F)cc2)oc1NCc1ccccc1	i	i	i	i	i	x	x	x	x
CCNC(=S)N/N=C/c1ccc(OCC(=O)Nc2ccc(C)cc2)cc1	i	i	-10*	i	i	i	i	i	i
CCN(CC)S(=O)(=O)c1ccc2oc(C(=O)O)c(C)c2c1	i	i	i	i	i	x	x	x	x
COc1ccc(CCNC(=O)c2csc3c2CCCC3)cc1	i	i	i	i	i	x	x	x	x
CCc1ccc(CN2CCC(Oc3ccc(C(=O)N4CCCC4)cc3)CC2)cc1	i	i	i	i	i	x	x	x	x
CC(C)(C)C1CCC(OC(=O)CN2CCCCC2)CC1 (stereo not given)	i	i	i	i	i	x	x	x	x
CC1(C)C2CCC13CS(=O)(=O)N[C@@H]3C2 (stereo not given in full)	i	i	-9.4*	i	i	i	i	i	i
Cc1cc(=O)oc2c3c(cc(OCC(=O)NCc4ccncc4)c12)OC(C)(C)CC3	i	i	-4.9*	i	i	76%*	i	i	i
CC(Cc1cccs1)NC(=S)Nc1ccc(Cl)c(Cl)c1 (stereo not given)	i	i	-6.8*	i	i	i	i	i	i
CCCOC(=O)c1c(NC(=O)/C=C/c2cnn(C)c2C)sc(C(=O)OC)c1C	i	i	i	i	i	x	x	x	x
CN1CCN(C2=Nc3c(Cl)cc(Cl)c4cccc2c34)CC1	i	i	-5.8*	i	i	i	i	i	49*
Nc1cccc(-c2csc(-n3ncc(C(=O)O)c3C(F)(F)F)n2)c1	i	i	i	i	i	x	x	x	x
CCOC(=O)CN1C(=O)C(C)(C)Oc2ccc(C(=O)NC(C)(C)CC)cc21	i	i	-5.3*	i	i	i	i	i	i
O=C(CCSc1ccccc1)NC1CCCC1	i	i	-8.8*	i	i	i	i	i	i
CN(C)S(=O)(=O)c1cccc(N2C(=O)CC3(CCCCC3)CC2=O)c1	i	i	i	i	i	x	x	x	x
CN(CCCC1CCCC1)C(=O)CC1C(=O)NCCN1Cc1cccc(F)c1F (stereo not given)	i	i	i	i	i	x	x	x	x
CCOC(=O)c1cc2c3ccccc3n(CC)c2nc1N	i	i	-5.8*	i	i	i	i	i	i
Cc1nc2c(-c3ccc(Cl)cc3)cnn2c2c1CCC2	i	i	-5.1*	i	i	i	i	i	i
Cc1ccccc1CN1CCN(S(=O)(=O)c2cccs2)CC1	i	i	-4.6*	i	i	i	i	i	i
Cc1nnc(SCc2cc([N+](=O)[O-])cc3c2OCOC3)[nH]c1=O	i	i	i	i	i	x	x	x	x
O=C(COc1ccccc1)N1CCN(c2nnc(-c3ccccc3)c3ccccc23)CC1	i	i	i	i	i	x	x	x	x
CS/C(=N\S(=O)(=O)c1ccccc1)c1ccccc1	i	i	i	i	i	x	x	x	x
Cc1cc(-c2nnc3n2CCCCC3)c(C)n1-c1ccccc1	i	i	-4.7*	i	i	i	i	i	i
Cc1ncc([N+](=O)[O-])n1CC(=O)N/N=C/c1ccc(F)cc1	i	i	i	i	i	x	x	x	x
SMILES	RGS4 block	MrgX1 allo act	MrgX1 antag	MrgX1 ag	RGS4 act	MrgX1 antag conf	HEK293 Ca flux	HEK293 Ca counter	HEK293 Ca cntr2
O=C(COc1ccc(S(=O)(=O)N2CCCC2)cc1)N1CCCCC1	i	i	i	i	i	x	x	x	x
COc1ccc(-c2csc3ncnc(N4CCN(S(=O)(=O)c5ccc(Cl)s5)CC4)c23)cc1	i	i	i	i	i	x	x	x	x
CCN(CC)S(=O)(=O)c1ccc(OC)c(NC(=O)c2ccc3c(c2)OCO3)c1	i	i	-7.6*	i	i	i	i	i	i
c1ccc2c(c1)CC1(CCCC1)N=C2N1CCOCC1	i	i	i	i	i	x	x	x	x
COc1ccc(NS(=O)(=O)c2cccs2)cc1S(=O)(=O)N1CCOCC1	i	i	i	i	i	x	x	x	x
CN(C)c1ccc(/C=N/N2CCN(Cc3ccccc3Cl)CC2)cc1	i	i	i	i	i	x	x	x	x
Cn1c(=O)c(=O)n(C)c2cc(S(=O)(=O)N3CCCC3C(=O)Nc3ccc(F)cc3)ccc21 (stereo not given)	i	i	i	i	i	x	x	x	x
CCOc1ccc2ccccc2c1CNCCc1ccc(S(N)(=O)=O)cc1	i	i	-4.8*	i	i	55%*	i	i	i
Cc1ccc(C(C(=O)NCc2ccccc2)N(Cc2cccs2)C(=O)c2ccc3c(c2)OCCO3)cc1 (stereo not given)	i	i	i	i	i	x	x	x	x
CCCCC(=O)NC1=C(C(=O)OC)SCC1	i	i	-4.9*	i	i	i	i	i	i
CCCCCOC(=O)Cc1c(O)c2ccccc2[nH]c1=O	i	i	-7.9*	i	i	i	i	i	i
O=C(COC(=O)C1CCN(c2ccc(C(F)(F)F)cn2)CC1)NCCc1ccccc1	i	i	i	i	i	x	x	x	x
Cc1ccc(NCc2ccccc2F)cc1	i	i	-5.9*	i	i	i	i	i	i
CC(C)C(CCNC1CCN(C)CC1)c1ccc(Cl)cc1 (stereo not given)	i	i	i	i	i	x	x	x	x
COc1ccc(CNC(=O)C2CCN(c3nnc(N4CCCC4=O)s3)CC2)cc1	i	i	-5.3*	i	i	i	i	i	i
CC(/C=C/c1ccccc1)NC(N)=O (stereo not given)	i	i	-5.8*	i	i	i	i	i	i
CCc1nc(SCC(=O)c2ccccc2)c2c(=O)n(C)c(=O)n(C)c2n1	i	i	i	i	i	x	x	x	x
